# Data reported in ChEMBL document CHEMBL1142469, “Identification of minimal sequence for HIV-1 fusion inhibitors” (Bioorg Med Chem, 2008).
# pEC50: −log10 of the molar value. Where a SMILES comes first, the peptide text is derived from it. [ ]: non-standard residue; d: D form. Aib = CC(C)(N)C(=O)O
# Key:
# [1] = tested on: Human immunodeficiency virus 1; experiment: Antiviral activity against HIV1 in human HeLa-CD4-LTR-beta-gal (MAGI) cells assessed as inhibition of viral replication after 48 hrs by multinuclear activation of galactosidase indicator assay; details: Human immunodeficiency virus 1, HeLa
# [2] = tested on: Human immunodeficiency virus 1; experiment: Binding affinity to HIV1 heptad repeat 1 peptide N36 assessed as melting temperature of drug-HR1 peptide complex
# Summary of the method: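 HR2 peptide and N36 (HR1) peptide mixed, each at 10 μM final in PBS pH 7.4, incubated 37 °C for 30 min, then followed by CD through thermal unfolding; Tm taken as the midpoint of the unfolding transition.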
pEC50 [1],Molecule,Tm [2]
8.15,CC[C@H](C)[C@H](NC(=O)[C@H](CCCCN)NC(=O)[C@H](CCCCN)NC(=O)[C@H](CC(=O)O)NC(=O)[C@H](Cc1c[nH]c2ccccc12)NC(=O)[C@H](CCC(=O)O)NC(=O)[C@H](CCC(=O)O)NC(=O)[C@@H](N)Cc1c[nH]c2ccccc12)C(=O)N[C@@H](CCC(=O)O)C(=O)N[C@@H](CCC(=O)O)C(=O)N[C@@H](Cc1ccc(O)cc1)C(=O)N[C@H](C(=O)N[C@@H](CCCCN)C(=O)N[C@@H](CCCCN)C(=O)N[C@H](C(=O)N[C@@H](CCC(=O)O)C(=O)N[C@@H](CCC(=O)O)C(=O)N[C@@H](CC(C)C)C(=O)N[C@H](C(=O)N[C@@H](CCCCN)C(=O)N[C@@H](CCCCN)C(=O)N[C@@H](CO)C(=O)NC(C)(C)C(=O)N[C@@H](CCC(=O)O)C(=O)N[C@@H](CCC(N)=O)C(=O)N[C@@H](CCC(N)=O)C(=O)NC(C)(C)C(=O)N[C@@H](CCCCN)C(=O)N[C@@H](CC(N)=O)C(=O)O)[C@@H](C)CC)[C@@H](C)CC)[C@@H](C)O (H-WEEWDKKIEEYTKKIEELIKKS[Aib]EQQ[Aib]KN-OH),–
7.50,CC[C@H](C)[C@H](NC(=O)[C@H](CCCCN)NC(=O)[C@H](CCCCN)NC(=O)[C@H](CC(=O)O)NC(=O)[C@H](Cc1c[nH]c2ccccc12)NC(=O)[C@H](CCC(=O)O)NC(=O)[C@H](CCC(=O)O)NC(=O)[C@@H](N)Cc1c[nH]c2ccccc12)C(=O)N[C@@H](CCC(=O)O)C(=O)N[C@@H](CCC(=O)O)C(=O)N[C@@H](Cc1ccc(O)cc1)C(=O)N[C@H](C(=O)N[C@@H](CCCCN)C(=O)N[C@@H](CCCCN)C(=O)N[C@H](C(=O)N[C@@H](CCC(=O)O)C(=O)N[C@@H](CCC(=O)O)C(=O)N[C@@H](CC(C)C)C(=O)N[C@H](C(=O)N[C@@H](CCCCN)C(=O)N[C@@H](CCCCN)C(=O)N[C@@H](CO)C(=O)NC(C)(C)C(=O)NCC(=O)N[C@@H](CCC(N)=O)C(=O)N[C@@H](CCC(N)=O)C(=O)NC(C)(C)C(=O)NCC(=O)N[C@@H](CC(N)=O)C(=O)O)[C@@H](C)CC)[C@@H](C)CC)[C@@H](C)O (H-WEEWDKKIEEYTKKIEELIKKS[Aib]GQQ[Aib]GN-OH),–
9.06,CC[C@H](C)[C@H](NC(=O)[C@H](CCCCN)NC(=O)[C@H](CCCCN)NC(=O)[C@H](CC(=O)O)NC(=O)[C@H](Cc1c[nH]c2ccccc12)NC(=O)[C@H](CCC(=O)O)NC(=O)[C@H](CCC(=O)O)NC(=O)[C@@H](N)Cc1c[nH]c2ccccc12)C(=O)N[C@@H](CCC(=O)O)C(=O)N[C@@H](CCC(=O)O)C(=O)N[C@@H](Cc1ccc(O)cc1)C(=O)N[C@H](C(=O)N[C@@H](CCCCN)C(=O)N[C@@H](CCCCN)C(=O)N[C@H](C(=O)NC(C)(C)C(=O)N[C@@H](CCC(=O)O)C(=O)N[C@@H](CC(C)C)C(=O)N[C@H](C(=O)NC(C)(C)C(=O)N[C@@H](CCCCN)C(=O)N[C@@H](CO)C(=O)N[C@@H](CCC(=O)O)C(=O)N[C@@H](CCC(=O)O)C(=O)N[C@@H](CCC(N)=O)C(=O)N[C@@H](CCC(N)=O)C(=O)N[C@@H](CCCCN)C(=O)N[C@@H](CCCCN)C(=O)N[C@@H](CC(N)=O)C(=O)O)[C@@H](C)CC)[C@@H](C)CC)[C@@H](C)O (H-WEEWDKKIEEYTKKI[Aib]ELI[Aib]KSEEQQKKN-OH),–
7.59,CC[C@H](C)[C@H](NC(=O)[C@H](CCCCN)NC(=O)[C@H](CCCCN)NC(=O)[C@H](CC(=O)O)NC(=O)[C@H](Cc1c[nH]c2ccccc12)NC(=O)[C@H](CCC(=O)O)NC(=O)[C@H](CCC(=O)O)NC(=O)[C@@H](N)Cc1c[nH]c2ccccc12)C(=O)N[C@@H](CCC(=O)O)C(=O)N[C@@H](CCC(=O)O)C(=O)N[C@@H](Cc1ccc(O)cc1)C(=O)N[C@H](C(=O)N[C@@H](CCCCN)C(=O)N[C@@H](CCCCN)C(=O)N[C@H](C(=O)NC(C)(C)C(=O)NCC(=O)N[C@@H](CC(C)C)C(=O)N[C@H](C(=O)NC(C)(C)C(=O)NCC(=O)N[C@@H](CO)C(=O)N[C@@H](CCC(=O)O)C(=O)N[C@@H](CCC(=O)O)C(=O)N[C@@H](CCC(N)=O)C(=O)N[C@@H](CCC(N)=O)C(=O)N[C@@H](CCCCN)C(=O)N[C@@H](CCCCN)C(=O)N[C@@H](CC(N)=O)C(=O)O)[C@@H](C)CC)[C@@H](C)CC)[C@@H](C)O (H-WEEWDKKIEEYTKKI[Aib]GLI[Aib]GSEEQQKKN-OH),–
8.67,CC[C@H](C)[C@H](NC(=O)[C@H](CC(C)C)NC(=O)[C@H](CCC(=O)O)NC(=O)[C@H](CCC(=O)O)NC(=O)[C@@H](NC(=O)[C@H](CCCCN)NC(=O)C(C)(C)NC(=O)[C@@H](NC(=O)[C@H](Cc1ccc(O)cc1)NC(=O)[C@H](CCC(=O)O)NC(=O)C(C)(C)NC(=O)[C@@H](NC(=O)[C@H](CCCCN)NC(=O)[C@H](CCCCN)NC(=O)[C@H](CC(=O)O)NC(=O)[C@H](Cc1c[nH]c2ccccc12)NC(=O)[C@H](CCC(=O)O)NC(=O)[C@H](CCC(=O)O)NC(=O)[C@@H](N)Cc1c[nH]c2ccccc12)[C@@H](C)CC)[C@@H](C)O)[C@@H](C)CC)C(=O)N[C@@H](CCCCN)C(=O)N[C@@H](CCCCN)C(=O)N[C@@H](CO)C(=O)N[C@@H](CCC(=O)O)C(=O)N[C@@H](CCC(=O)O)C(=O)N[C@@H](CCC(N)=O)C(=O)N[C@@H](CCC(N)=O)C(=O)N[C@@H](CCCCN)C(=O)N[C@@H](CCCCN)C(=O)N[C@@H](CC(N)=O)C(=O)O (H-WEEWDKKI[Aib]EYT[Aib]KIEELIKKSEEQQKKN-OH),–
6.57,CC[C@H](C)[C@H](NC(=O)CNC(=O)C(C)(C)NC(=O)[C@@H](NC(=O)[C@H](Cc1ccc(O)cc1)NC(=O)CNC(=O)C(C)(C)NC(=O)[C@@H](NC(=O)[C@H](CCCCN)NC(=O)[C@H](CCCCN)NC(=O)[C@H](CC(=O)O)NC(=O)[C@H](Cc1c[nH]c2ccccc12)NC(=O)[C@H](CCC(=O)O)NC(=O)[C@H](CCC(=O)O)NC(=O)[C@@H](N)Cc1c[nH]c2ccccc12)[C@@H](C)CC)[C@@H](C)O)C(=O)N[C@@H](CCC(=O)O)C(=O)N[C@@H](CCC(=O)O)C(=O)N[C@@H](CC(C)C)C(=O)N[C@H](C(=O)N[C@@H](CCCCN)C(=O)N[C@@H](CCCCN)C(=O)N[C@@H](CO)C(=O)N[C@@H](CCC(=O)O)C(=O)N[C@@H](CCC(=O)O)C(=O)N[C@@H](CCC(N)=O)C(=O)N[C@@H](CCC(N)=O)C(=O)N[C@@H](CCCCN)C(=O)N[C@@H](CCCCN)C(=O)N[C@@H](CC(N)=O)C(=O)O)[C@@H](C)CC (H-WEEWDKKI[Aib]GYT[Aib]GIEELIKKSEEQQKKN-OH),–
9.27,CC[C@H](C)[C@H](NC(=O)[C@H](CC(C)C)NC(=O)[C@H](CCC(=O)O)NC(=O)[C@H](CCC(=O)O)NC(=O)[C@@H](NC(=O)[C@H](CCCCN)NC(=O)[C@H](CCCCN)NC(=O)[C@@H](NC(=O)[C@H](Cc1ccc(O)cc1)NC(=O)[C@H](CCC(=O)O)NC(=O)[C@H](CCC(=O)O)NC(=O)[C@@H](NC(=O)[C@H](CCCCN)NC(=O)C(C)(C)NC(=O)[C@H](CC(=O)O)NC(=O)[C@H](Cc1c[nH]c2ccccc12)NC(=O)[C@H](CCC(=O)O)NC(=O)C(C)(C)NC(=O)[C@@H](N)Cc1c[nH]c2ccccc12)[C@@H](C)CC)[C@@H](C)O)[C@@H](C)CC)C(=O)N[C@@H](CCCCN)C(=O)N[C@@H](CCCCN)C(=O)N[C@@H](CO)C(=O)N[C@@H](CCC(=O)O)C(=O)N[C@@H](CCC(=O)O)C(=O)N[C@@H](CCC(N)=O)C(=O)N[C@@H](CCC(N)=O)C(=O)N[C@@H](CCCCN)C(=O)N[C@@H](CCCCN)C(=O)N[C@@H](CC(N)=O)C(=O)O (H-W[Aib]EWD[Aib]KIEEYTKKIEELIKKSEEQQKKN-OH),–
7.43,CC[C@H](C)[C@H](NC(=O)CNC(=O)C(C)(C)NC(=O)[C@H](CC(=O)O)NC(=O)[C@H](Cc1c[nH]c2ccccc12)NC(=O)CNC(=O)C(C)(C)NC(=O)[C@@H](N)Cc1c[nH]c2ccccc12)C(=O)N[C@@H](CCC(=O)O)C(=O)N[C@@H](CCC(=O)O)C(=O)N[C@@H](Cc1ccc(O)cc1)C(=O)N[C@H](C(=O)N[C@@H](CCCCN)C(=O)N[C@@H](CCCCN)C(=O)N[C@H](C(=O)N[C@@H](CCC(=O)O)C(=O)N[C@@H](CCC(=O)O)C(=O)N[C@@H](CC(C)C)C(=O)N[C@H](C(=O)N[C@@H](CCCCN)C(=O)N[C@@H](CCCCN)C(=O)N[C@@H](CO)C(=O)N[C@@H](CCC(=O)O)C(=O)N[C@@H](CCC(=O)O)C(=O)N[C@@H](CCC(N)=O)C(=O)N[C@@H](CCC(N)=O)C(=O)N[C@@H](CCCCN)C(=O)N[C@@H](CCCCN)C(=O)N[C@@H](CC(N)=O)C(=O)O)[C@@H](C)CC)[C@@H](C)CC)[C@@H](C)O (H-W[Aib]GWD[Aib]GIEEYTKKIEELIKKSEEQQKKN-OH),–
9.41,H-WEEWDKKIEEYTKKIEELIKKSEEQQKKNEEELKK-OH,71.5 °C
< 6.00,H-WMEWDREINNYTSLIHSLIEES-OH,38.5 °C
8.74,H-YTSLIEELIKKSEEQQKKNEEELKKLEEWAKKWNWF-OH,–

Molecule,pEC50 [1],Tm [2]
H-WEEWDKKIEEYTKKIEELIKKS-OH,7.22,63.5 °C
H-WEEWDKKIEEYTKKIEELIKKSEEQQKKN-OH,9.34,65 °C
H-WMEWDREINNYTSLIHSLIEESQNQQEKN-OH,7.34,48.5 °C
enfuvirtide,7.82,–
